Measured values: ChEMBL document CHEMBL3414545, “Fused heterocycles bearing bridgehead nitrogen as potent HIV-1 NNRTIs. Part 4: design, synthesis and biological evaluation of novel imidazo[1,2-a]pyrazines” (Eur J Med Chem, 2015)
Where a name gives a salt, the structure may show the parent alone. Active and inactive are the calls of the source. The calls are words filed in the database; no cut-off is given here.

What was measured:
[1] = system: Human immunodeficiency virus 1; assay: Antiviral activity against HIV1 3B infected in human MT4 cells assessed as reduction in virus-induced cytopathic effect after 5 days by MTT assay; format: functional, organism-based; details: Human immunodeficiency virus 1, 3B, MT4, 120 h
How it was run: (§1)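 Exponentially growing MT-4 cells were pelleted and resuspended at 6 × 10⁵ cells/mL, then infected with virus stock at 100–300 CCID₅₀. Compounds were added at infection as serial five-fold dilutions in triplicate wells, with untreated infected and mock-infected controls. Viability was read spectrophotometrically by MTT five days post-infection. EC₅₀ is the concentration giving 50% protection from viral cytopathic effect.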

[2] = system: Human immunodeficiency virus 1; assay: Antiviral activity against HIV1 RES056 expressing reverse transcriptase K103N/Y181C double mutant infected in human MT4 cells assessed as reduction in virus-induced cytopathic effect after 5 days by MTT assay; format: functional, organism-based; details: Human immunodeficiency virus 1, RES056, MT4, 120 h
How it was run: (§2)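 MT-4 cells resuspended at 6 × 10⁵ cells/mL, then infected with 100–300 CCID₅₀ of HIV-1 IIIB or RES056 or left mock-infected. Compound, in serial five-fold dilutions in triplicate wells, was added at the start. Viability was read by MTT after 5 days. EC₅₀ is 50% protection from viral cytopathicity, CC₅₀ is 50% viability loss in mock-infected cells, and SI is CC₅₀/EC₅₀.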

[3] = Selectivity index, ratio of CC50 for mock-infected human MT4 cells to EC50 for HIV1 3B infected in human MT4 cells; format: toxicity, cell-based; details: mock-infected and infected with HIV1 3B, read-out: Selectivity Index; how it was run: as §2
[4] = Selectivity index, ratio of CC50 for mock-infected human MT4 cells to EC50 for HIV1 RES056 expressing reverse transcriptase K103N/Y181C double mutant; format: toxicity, cell-based; details: read-out: Selectivity Index; how it was run: as §2
[5] = biological target: Human immunodeficiency virus type 1 reverse transcriptase (Human immunodeficiency virus 1, UniProt Q72547); assay: Inhibition of HIV1 reverse transcriptase assessed as reduction in biotin-labeled dUTP incorporation into DNA using poly(A) x oligo(dT)15 as template/primer after 1 hr by ELISA
How it was run: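 Wild-type HIV-1 RT was assayed with a plate-bound homopolymer poly[A]·oligo[dT]₁₅ template/primer and biotin-dUTP, following the Roche RT kit protocol. Incorporated biotin-dUTP, a measure of RT activity, was quantified by ELISA. Percentage inhibition was calculated by formula, and IC₅₀ is the concentration inhibiting biotin-dUTP incorporation by 50%.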

[6] = system: Human immunodeficiency virus 2; assay: Antiviral activity against HIV2 strain ROD infected in human MT4 cells assessed as reduction in virus-induced cytopathic effect at subtoxic concentration; format: functional, organism-based; details: ISOLATE ROD; how it was run: as §1

Compound	EC50 [1] [µM]	EC50 [2] [µM]	selectivity ratio [3]	selectivity ratio [4]	IC50 [5] [µM]	inhibition [6]
Cc1cccc(C)c1Oc1nc(Nc2ccc(C#N)cc2)cn2ccnc12	6.5	> 32	5	< 1	0.82	inactive
Cc1cc(Br)cc(C)c1Oc1nc(Nc2ccc(C#N)cc2)cn2ccnc12	0.98	> 28	28	< 1	0.41	inactive
O=c1[nH]cnc2c1ncn2[C@H]1CC[C@@H](CO)O1 [DIDANOSINE]	–	–	> 9	–	–	–
Cc1cc(C)c(Oc2nc(Nc3ccc([N+](=O)[O-])cc3)cn3ccnc23)c(C)c1	1.3	> 34	25	< 1	4.7	inactive
Cc1cccc(C)c1Oc1nc(Nc2ccc(Cl)cc2)cn2ccnc12	> 57	> 57	< 1	< 1	15	inactive
Cc1cc(Br)cc(C)c1Oc1nc(Nc2ccc([N+](=O)[O-])cc2)cn2ccnc12	4	> 28	7	< 1	4.1	inactive
Cc1cc(Cl)cc(C)c1Oc1nc(Nc2ccc([N+](=O)[O-])cc2)cn2ccnc12	4.6	> 33	7	< 1	1.3	inactive
Cc1cc(C#N)cc(C)c1Oc1nc(Nc2ccc(Cl)cc2)cn2ccnc12	> 13	–	< 1	–	5.5	inactive
Cc1cc(C#N)cc(C)c1Oc1nc(Nc2ccc(CC#N)cc2)cn2ccnc12	19	> 282	15	< 1	0.17	inactive
Cc1cccc(C)c1Oc1nc(Nc2ccc(CC#N)cc2)cn2ccnc12	> 156	> 156	< 1	< 1	5.7	inactive
Nc1ccn([C@@H]2CS[C@H](CO)O2)c(=O)n1 [LAMIVUDINE]	–	–	> 39	–	–	–
O=[N+]([O-])c1ccc(Nc2cn3ccnc3c(Oc3c(F)cc(F)cc3F)n2)cc1	> 28	> 28	< 1	< 1	11	inactive
Cc1cc(C#N)cc(C)c1Oc1nc(Nc2ccc(C#N)cc2)nc2[nH]ccc12	0.0009	–	–	–	–	–
Cc1cccc(C)c1Oc1nc(Nc2ccc([N+](=O)[O-])cc2)cn2ccnc12	> 5.3	–	< 1	–	334	inactive
Cc1cn([C@H]2C[C@H](N=[N+]=[N-])[C@@H](CO)O2)c(=O)[nH]c1=O [ZIDOVUDINE]	–	0.01	> 13100	> 9150	–	–
Cc1cc(C#N)cc(C)c1Oc1nc(Nc2ccc(C#N)cc2)cn2ccnc12	0.32	> 73	≥ 224	1	0.26	inactive
Cc1ccnc2c1NC(=O)c1cccnc1N2C1CC1 [NEVIRAPINE]	–	≥ 7.6	–	–	–	–
Cc1cc(C)c(Oc2nc(Nc3ccc(C#N)cc3)cn3ccnc23)c(C)c1	0.26	> 33	126	< 1	0.4	inactive
Cc1cc(C#N)cc(C)c1Oc1nc(Nc2ccc([N+](=O)[O-])cc2)cn2ccnc12	2.3	> 29	13	< 1	14	inactive
Cc1cc(C)c(Oc2nc(Nc3ccc(CC#N)cc3)cn3ccnc23)c(C)c1	9.2	> 117	13	< 1	0.36	inactive
Cc1cc(C#N)cc(C)c1Oc1nc(Nc2ccc(C#N)cc2)nc(N)c1Br [ETRAVIRINE]	0.004	0.02	–	–	–	–
N#Cc1ccc(Nc2cn3ccnc3c(Oc3c(F)cc(F)cc3F)n2)cc1	7.2	> 38	5	< 1	0.47	inactive
CC(C)Nc1cccnc1N1CCN(C(=O)c2cc3cc(NS(C)(=O)=O)ccc3[nH]2)CC1 [DELAVIRDINE MESYLATE]	–	> 36	> 67	1	–	–
Cc1cc(C)c(Oc2nc(Nc3ccc(Cl)cc3)cn3ccnc23)c(C)c1	> 12	> 12	< 1	< 1	5.9	inactive
Cc1cc(Cl)cc(C)c1Oc1nc(Nc2ccc(C#N)cc2)cn2ccnc12	0.87	> 34	39	< 1	1.1	inactive
